Calls of active or inactive are those of the source. The rule behind the calls is not given here.
Tests used:
MV4-11 [1] = experiment: Cell cycle arrest in human MV4-11 cells assessed as accumulation at sub-G1 phase at 0.04 uM after 24 hrs by propidium iodide staining based flow cytometry (reference value: 1.99%); format: functional
Homo sapiens = species: Homo sapiens; experiment: Inhibition of SGK (unknown origin) assessed as residual activity at 10 uM; values are per cent of control
[2] = molecular target: Receptor-type tyrosine-protein kinase FLT3 (Homo sapiens) (UniProt P36888); experiment: Inhibition of recombinant human N-terminal GST-tagged Flt3 (564 to end amino acid residues) expressed in baculovirus infected Sf21 insect cells assessed as residual activity at 10 uM; values are per cent of control
MV4-11 [3] = experiment: Cell cycle arrest in human MV4-11 cells assessed as accumulation at G2/M phase at 0.20 uM after 24 hrs by propidium iodide staining based flow cytometry (reference value: 17.94%); format: functional
MV4-11 [4] = experiment: Cell cycle arrest in human MV4-11 cells assessed as accumulation at sub-G1 phase at 0.20 uM after 24 hrs by propidium iodide staining based flow cytometry (reference value: 1.99%); format: functional
MV4-11 [5] = experiment: Cell cycle arrest in human MV4-11 cells assessed as accumulation at S phase at 0.20 uM after 24 hrs by propidium iodide staining based flow cytometry (reference value: 19.07%); format: functional
MV4-11 [6] = experiment: Cell cycle arrest in human MV4-11 cells assessed as accumulation at G1 phase at 0.04 uM after 24 hrs by propidium iodide staining based flow cytometry (reference value: 61.01%); format: functional
[7] = molecular target: Vascular endothelial growth factor receptor 3 (Homo sapiens) (UniProt P35916); experiment: Inhibition of recombinant human N-terminal GST-tagged Flt4 (800 to end amino acid residues) expressed in baculovirus infected Sf21 insect cells assessed as residual activity at 10 uM; values are per cent of control
[8] = molecular target: Fibroblast growth factor receptor 1 (Homo sapiens) (UniProt P11362); experiment: Inhibition of recombinant human N-terminal GST-tagged FGFR1 (456 to 765 amino acid residues) expressed in baculovirus infected Sf21 insect cells assessed as residual activity at 10 uM; values are per cent of control
[9] = molecular target: MAP kinase-interacting serine/threonine-protein kinase 2 (Homo sapiens) (UniProt Q9HBH9); experiment: Inhibition of recombinant full-length human N-terminal His6-tagged Mnk2 expressed in baculovirus infected Sf21 insect cells assessed as residual activity at 10 uM; values are per cent of control
MV4-11 [10] = experiment: Cell cycle arrest in human MV4-11 cells assessed as accumulation at S phase at 0.40 uM after 24 hrs by propidium iodide staining based flow cytometry (reference value: 19.07%); format: functional
[11] = molecular target: Dual specificity tyrosine-phosphorylation-regulated kinase 1A (Rattus norvegicus) (UniProt Q63470); experiment: Inhibition of recombinant rat N-terminal GST-tagged DYRK1A (1 to 499 amino acid residues) expressed in Escherichia coli assessed as residual activity at 10 uM; values are per cent of control
[12] = molecular target: Serine/threonine-protein kinase pim-1 (Homo sapiens) (UniProt P11309); experiment: Inhibition of recombinant full-length human N-terminal GST-tagged Pim-1 expressed in Escherichia coli assessed as residual activity at 10 uM; values are per cent of control
Serine/threonine-protein kinase pim-1 (Homo sapiens), sequence (P11309 whole entry, looked up): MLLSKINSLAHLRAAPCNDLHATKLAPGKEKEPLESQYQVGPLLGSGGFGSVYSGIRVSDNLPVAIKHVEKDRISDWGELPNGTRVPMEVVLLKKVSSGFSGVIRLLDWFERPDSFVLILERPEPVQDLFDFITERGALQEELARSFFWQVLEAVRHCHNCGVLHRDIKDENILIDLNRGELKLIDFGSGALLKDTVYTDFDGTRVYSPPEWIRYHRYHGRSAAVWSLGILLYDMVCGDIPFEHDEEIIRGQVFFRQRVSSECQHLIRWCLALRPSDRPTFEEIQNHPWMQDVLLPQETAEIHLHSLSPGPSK

MV4-11 [13] = experiment: Growth inhibition of human MV4-11 cells after 72 hrs by resazurin assay; format: functional; conditions: MV4-11, 72 h
Procedure, shortened: (§1)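 72 h antiproliferation assay, resazurin read-out for MV4-11 and MTT read-out for MDA-MB-453; values from at least two replicates.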

MV4-11 [14] = experiment: Cell cycle arrest in human MV4-11 cells assessed as accumulation at G2/M phase at 0.04 uM after 24 hrs by propidium iodide staining based flow cytometry (reference value: 17.94%); format: functional
MV4-11 [15] = experiment: Cell cycle arrest in human MV4-11 cells assessed as accumulation at G1 phase at 0.40 uM after 24 hrs by propidium iodide staining based flow cytometry (reference value: 61.01%); format: functional
MV4-11 [16] = experiment: Cell cycle arrest in human MV4-11 cells assessed as accumulation at G1 phase at 0.20 uM after 24 hrs by propidium iodide staining based flow cytometry (reference value: 61.01%); format: functional
[17] = molecular target: Death-associated protein kinase 1 (Homo sapiens) (UniProt P53355); experiment: Inhibition of recombinant human N-terminal GST-tagged DAPK1 (1 to 296 amino acid residues) expressed in baculovirus infected Sf21 cells assessed as residual activity at 10 uM; values are per cent of control
Death-associated protein kinase 1 (Homo sapiens), sequence (P53355 whole entry, looked up, the tested form may be a part): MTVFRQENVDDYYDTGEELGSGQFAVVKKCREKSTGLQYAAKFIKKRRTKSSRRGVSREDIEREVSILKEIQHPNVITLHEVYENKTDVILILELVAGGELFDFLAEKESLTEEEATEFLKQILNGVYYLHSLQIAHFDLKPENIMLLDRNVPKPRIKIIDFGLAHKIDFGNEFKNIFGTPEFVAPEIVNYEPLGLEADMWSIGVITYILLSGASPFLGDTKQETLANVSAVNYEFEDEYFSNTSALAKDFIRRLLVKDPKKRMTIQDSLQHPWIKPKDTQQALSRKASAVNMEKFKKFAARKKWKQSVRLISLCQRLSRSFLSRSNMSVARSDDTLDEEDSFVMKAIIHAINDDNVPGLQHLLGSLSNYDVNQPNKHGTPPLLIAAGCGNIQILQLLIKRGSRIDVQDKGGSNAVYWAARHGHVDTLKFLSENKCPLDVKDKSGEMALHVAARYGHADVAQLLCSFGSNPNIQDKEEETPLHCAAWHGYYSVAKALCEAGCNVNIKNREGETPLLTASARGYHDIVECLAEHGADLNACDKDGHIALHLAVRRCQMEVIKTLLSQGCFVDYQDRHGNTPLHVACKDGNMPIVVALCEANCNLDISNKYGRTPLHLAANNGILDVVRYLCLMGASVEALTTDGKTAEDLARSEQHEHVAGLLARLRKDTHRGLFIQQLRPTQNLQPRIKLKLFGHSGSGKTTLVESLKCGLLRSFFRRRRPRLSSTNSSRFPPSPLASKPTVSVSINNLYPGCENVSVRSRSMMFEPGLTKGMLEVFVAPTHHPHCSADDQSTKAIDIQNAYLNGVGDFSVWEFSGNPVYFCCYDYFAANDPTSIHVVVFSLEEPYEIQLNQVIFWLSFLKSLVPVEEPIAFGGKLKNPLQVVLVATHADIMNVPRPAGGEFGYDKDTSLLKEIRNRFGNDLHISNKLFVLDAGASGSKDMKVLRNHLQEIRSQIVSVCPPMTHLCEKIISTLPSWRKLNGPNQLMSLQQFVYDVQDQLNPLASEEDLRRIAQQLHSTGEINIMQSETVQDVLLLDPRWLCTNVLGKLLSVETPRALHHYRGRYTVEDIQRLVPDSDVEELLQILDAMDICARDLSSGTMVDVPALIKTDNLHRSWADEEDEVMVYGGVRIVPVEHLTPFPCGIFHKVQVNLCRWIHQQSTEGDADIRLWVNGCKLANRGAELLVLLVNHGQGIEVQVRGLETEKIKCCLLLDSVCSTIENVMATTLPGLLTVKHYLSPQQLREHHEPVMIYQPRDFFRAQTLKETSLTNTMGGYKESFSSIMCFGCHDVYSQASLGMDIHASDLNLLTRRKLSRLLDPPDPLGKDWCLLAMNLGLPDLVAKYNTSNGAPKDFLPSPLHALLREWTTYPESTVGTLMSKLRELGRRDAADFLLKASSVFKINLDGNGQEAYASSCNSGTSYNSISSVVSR

[18] = molecular target: Cyclin-dependent kinase 1/cyclin B1 (Homo sapiens, UniProt P06493); experiment: (§2) Inhibition of CDK1/cyclin B (unknown origin) in presence of [gamma-33P]-ATP […]; format: protein-complex assay; conditions: read-out: Ki(app)
Cyclin-dependent kinase 1/cyclin B1, sequence (P06493 whole entry): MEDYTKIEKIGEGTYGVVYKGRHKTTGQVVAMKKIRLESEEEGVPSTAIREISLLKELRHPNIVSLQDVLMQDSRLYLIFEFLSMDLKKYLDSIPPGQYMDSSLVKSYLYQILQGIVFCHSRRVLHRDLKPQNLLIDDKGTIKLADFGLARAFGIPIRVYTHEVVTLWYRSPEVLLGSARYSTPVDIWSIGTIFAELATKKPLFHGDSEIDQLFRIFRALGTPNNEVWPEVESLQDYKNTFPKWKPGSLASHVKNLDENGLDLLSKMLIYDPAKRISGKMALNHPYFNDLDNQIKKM
Cyclin-dependent kinase 1/cyclin B1, sequence (P14635 whole entry, further chain): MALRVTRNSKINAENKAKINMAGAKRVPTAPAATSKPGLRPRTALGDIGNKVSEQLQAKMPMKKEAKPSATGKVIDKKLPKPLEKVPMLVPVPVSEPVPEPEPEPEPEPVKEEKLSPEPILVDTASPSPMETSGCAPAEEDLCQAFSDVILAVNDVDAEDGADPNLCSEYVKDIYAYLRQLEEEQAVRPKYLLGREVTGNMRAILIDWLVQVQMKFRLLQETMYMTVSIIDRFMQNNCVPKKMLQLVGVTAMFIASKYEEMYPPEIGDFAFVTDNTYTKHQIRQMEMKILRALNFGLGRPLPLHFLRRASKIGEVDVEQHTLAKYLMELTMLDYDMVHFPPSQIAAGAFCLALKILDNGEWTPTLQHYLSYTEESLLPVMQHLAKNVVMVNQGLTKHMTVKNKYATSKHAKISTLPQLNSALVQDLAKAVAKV

MV4-11 [19] = experiment: Cell cycle arrest in human MV4-11 cells assessed as accumulation at G1 phase after 24 hrs by propidium iodide staining based flow cytometry; format: functional
MDA-MB-453 = experiment: Growth inhibition of human MDA-MB-453 cells after 72 hrs by MTT assay; format: functional; conditions: MDA-MB-453, 72 h; procedure, shortened: as §1
CDK2/Cyclin A2 = CDK2/Cyclin A2 (Homo sapiens, UniProt P24941); experiment: Inhibition of CDK2/cyclin A (unknown origin) in presence of [gamma-33P]-ATP […]; format: protein-complex assay; conditions: read-out: Ki(app)
[20] = molecular target: Dual specificity tyrosine-phosphorylation-regulated kinase 1B (Homo sapiens) (UniProt Q9Y463); experiment: Inhibition of DYRK1B (unknown origin) assessed as residual activity at 10 uM; values are per cent of control
Dual specificity tyrosine-phosphorylation-regulated kinase 1B (Homo sapiens), sequence (Q9Y463 whole entry, looked up, the tested form may be a part): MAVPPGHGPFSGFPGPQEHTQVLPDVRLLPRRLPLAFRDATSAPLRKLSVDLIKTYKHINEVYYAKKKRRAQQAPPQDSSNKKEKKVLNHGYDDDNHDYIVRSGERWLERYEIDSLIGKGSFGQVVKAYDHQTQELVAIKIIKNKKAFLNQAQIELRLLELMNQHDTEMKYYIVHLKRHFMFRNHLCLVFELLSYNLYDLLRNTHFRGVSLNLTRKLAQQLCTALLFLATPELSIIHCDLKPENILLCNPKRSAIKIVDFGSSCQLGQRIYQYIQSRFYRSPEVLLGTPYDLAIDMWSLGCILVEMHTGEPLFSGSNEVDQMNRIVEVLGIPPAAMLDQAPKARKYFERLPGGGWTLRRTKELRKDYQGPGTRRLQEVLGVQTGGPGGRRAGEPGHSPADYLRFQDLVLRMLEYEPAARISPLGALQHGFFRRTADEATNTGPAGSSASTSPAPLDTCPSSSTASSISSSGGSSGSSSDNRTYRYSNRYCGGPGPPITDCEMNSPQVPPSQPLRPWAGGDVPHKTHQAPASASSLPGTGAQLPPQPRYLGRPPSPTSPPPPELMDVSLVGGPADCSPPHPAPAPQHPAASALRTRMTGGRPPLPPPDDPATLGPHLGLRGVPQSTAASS

MV4-11 [21] = experiment: Cell cycle arrest in human MV4-11 cells assessed as accumulation at sub-G1 phase at 0.40 uM after 24 hrs by propidium iodide staining based flow cytometry (reference value: 1.99%); format: functional
MV4-11 [22] = experiment: Cell cycle arrest in human MV4-11 cells assessed as accumulation at G2/M phase at 0.40 uM after 24 hrs by propidium iodide staining based flow cytometry (reference value: 17.94%); format: functional
[23] = molecular target: Homeodomain-interacting protein kinase 2 (Homo sapiens) (UniProt Q9H2X6); experiment: Inhibition of recombinant human N-terminal His6-tagged HIPK2 (165 to 564 amino acid residues) expressed in baculovirus infected Sf21 insect cells assessed as residual activity at 10 uM; values are per cent of control
Homeodomain-interacting protein kinase 2 (Homo sapiens), sequence (Q9H2X6 whole entry, looked up, the tested form may be a part): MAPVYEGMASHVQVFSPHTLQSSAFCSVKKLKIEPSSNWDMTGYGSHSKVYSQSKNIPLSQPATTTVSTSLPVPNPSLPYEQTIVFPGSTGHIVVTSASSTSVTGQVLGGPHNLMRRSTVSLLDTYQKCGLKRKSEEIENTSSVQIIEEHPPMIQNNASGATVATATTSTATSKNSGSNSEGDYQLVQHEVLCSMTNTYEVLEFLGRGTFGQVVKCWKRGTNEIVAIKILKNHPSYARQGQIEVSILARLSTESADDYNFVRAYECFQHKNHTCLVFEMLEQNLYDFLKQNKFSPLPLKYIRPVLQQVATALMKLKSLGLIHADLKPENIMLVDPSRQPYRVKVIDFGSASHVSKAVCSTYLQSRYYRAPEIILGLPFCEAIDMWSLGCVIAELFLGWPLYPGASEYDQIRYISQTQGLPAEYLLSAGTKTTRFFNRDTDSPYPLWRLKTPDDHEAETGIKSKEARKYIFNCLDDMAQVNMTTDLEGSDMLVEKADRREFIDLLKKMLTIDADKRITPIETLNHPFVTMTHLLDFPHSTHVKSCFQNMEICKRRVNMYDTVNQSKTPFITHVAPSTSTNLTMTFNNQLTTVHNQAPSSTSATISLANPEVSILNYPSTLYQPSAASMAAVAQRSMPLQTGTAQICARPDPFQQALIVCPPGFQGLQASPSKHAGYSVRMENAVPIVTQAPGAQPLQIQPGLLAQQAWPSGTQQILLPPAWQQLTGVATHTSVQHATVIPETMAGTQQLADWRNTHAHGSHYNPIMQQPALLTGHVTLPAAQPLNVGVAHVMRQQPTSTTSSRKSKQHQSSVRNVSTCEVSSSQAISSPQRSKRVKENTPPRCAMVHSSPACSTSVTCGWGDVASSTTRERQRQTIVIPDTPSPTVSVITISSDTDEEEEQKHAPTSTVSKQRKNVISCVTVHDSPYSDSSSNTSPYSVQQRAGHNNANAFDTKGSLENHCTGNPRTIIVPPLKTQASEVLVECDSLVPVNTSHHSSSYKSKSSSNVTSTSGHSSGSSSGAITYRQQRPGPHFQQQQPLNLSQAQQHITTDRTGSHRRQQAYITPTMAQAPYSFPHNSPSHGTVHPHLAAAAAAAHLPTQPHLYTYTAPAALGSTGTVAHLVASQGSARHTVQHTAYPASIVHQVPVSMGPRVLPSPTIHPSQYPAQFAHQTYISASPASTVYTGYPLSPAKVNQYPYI

MV4-11 [24] = experiment: Cell cycle arrest in human MV4-11 cells assessed as accumulation at S phase at 0.04 uM after 24 hrs by propidium iodide staining based flow cytometry (reference value: 19.07%); format: functional
[25] = molecular target: Cyclin-dependent kinase 7/ cyclin H (Homo sapiens, UniProt P50613); experiment: (§3) Inhibition of CDK7/cyclin H (unknown origin) in presence of [gamma-33P]-ATP […]; format: protein-complex assay; conditions: read-out: Ki(app)
[26] = molecular target: Homeodomain-interacting protein kinase 2 (Homo sapiens) (UniProt Q9H2X6); experiment: Inhibition of recombinant human N-terminal His6-tagged HIPK2 (165 to 564 amino acid residues) expressed in baculovirus infected Sf21 insect cells assessed as residual activity at 10 uM
[27] = molecular target: Cyclin-dependent kinase 1/cyclin B1 (Homo sapiens) (UniProt P06493+P14635); experiment: as §2; format: protein-complex assay
Cyclin-dependent kinase 1/cyclin B1 (Homo sapiens), sequence (P06493 whole entry, looked up): as the sequence (P06493 whole entry) above
Cyclin-dependent kinase 1/cyclin B1 (Homo sapiens), sequence (P14635 whole entry, looked up): as the sequence (P14635 whole entry, further chain) above

[28] = molecular target: Dual specificity tyrosine-phosphorylation-regulated kinase 1B (Homo sapiens) (UniProt Q9Y463); experiment: Inhibition of DYRK1B (unknown origin) assessed as residual activity at 10 uM
[29] = molecular target: Dual specificity tyrosine-phosphorylation-regulated kinase 1A (Rattus norvegicus) (UniProt Q63470); experiment: Inhibition of recombinant rat N-terminal GST-tagged DYRK1A (1 to 499 amino acid residues) expressed in Escherichia coli assessed as residual activity at 10 uM
[30] = molecular target: Cyclin-dependent kinase 7/ cyclin H (Homo sapiens) (UniProt P51946+P50613); experiment: as §3; format: protein-complex assay

Cc1nc(NC2CCCC2)sc1-c1ccnc(Nc2ccc(N3CCNCC3)cn2)n1
Activity (MV4-11 [1]): 6.3% | residual activity (Homo sapiens): < 10% | residual activity [2]: < 10% | Activity (MV4-11 [3]): 9.96% | Activity (MV4-11 [4]): 4.23% | Activity (MV4-11 [5]): 13.52% | Activity (MV4-11 [6]): 64.05% | residual activity [7]: < 10% | residual activity [8]: < 10% | residual activity [9]: < 10% | Activity (MV4-11 [10]): 5.9% | residual activity [11]: < 10% | residual activity [12]: < 10% | GI50 (MV4-11 [13]): 23 nM | Activity (MV4-11 [14]): 12.73% | Activity (MV4-11 [15]): 85 - 85.24% | Activity (MV4-11 [16]): 72.09% | residual activity [17]: < 10% | Ki [18]: > 5000 nM | Activity (MV4-11 [19]): Dose-dependent effect | GI50 (MDA-MB-453): 70 nM | Ki (CDK2/Cyclin A2): > 5000 nM | residual activity [20]: < 10% | Activity (MV4-11 [21]): 4.01% | Activity (MV4-11 [22]): 4.7% | residual activity [23]: < 10% | Activity (MV4-11 [24]): 17.01% | Ki [25]: 1110 nM

Cc1nc(NC2CCCC2)sc1-c1nc(Nc2ccc(N3CCC(N(C)C)CC3)cn2)ncc1F
inhibition [26]: Active | GI50 (MV4-11 [13]): 454 nM | Ki(app) [27]: inactive | inhibition [28]: Active | inhibition [29]: Active | GI50 (MDA-MB-453): 356 nM | Ki(app) [30]: inactive

— ChEMBL document CHEMBL4004830 (J Med Chem, 2017)
